T cruzi inh: inhibitors of intracellular T. cruzi growth, primary screen, luminescence, NIH3T3 host cells. T. cruzi beta-gal in NIH3T3, 90 h. inhibition, % (concentration not given with the values). 300,000 tested, 1.4% active;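 active = mean inhibition across valid replicates above about 55%, limit read from the data; inconclusive = mean below that limit but half or more replicates reach it; inactive = mean below it, under half of replicates reach it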;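 note: signal also drops with host cell toxicity which is not excluded here; 0% = plate median of DMSO wells and 100% = zero luminescence signal; higher percent means less beta-gal luminescence so fewer parasites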
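Read-out: Parasite load inhibition, % | Test system: Mouse NIH/3T3 fibroblasts infected with β-gal-expressing T. cruzi Tulahuen C4 | Amount: 5,000 cells/well | Medium: DMEM, 2% fetal bovine serum | Signal: GalScreen β-gal luminescence, detergent lysis, 60 min | Timing: 3 h attach, ≥90 h co-culture | Also added: Tulahuen C4 trypomastigotes, 5000/well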
Mdm2-MdmX inh: inhibitors of human Mdm2-MdmX association, primary screen, cell-based, luminescence, split luciferase, SaOS-2, uHTS; Protein Mdm4 (Homo sapiens) + E3 ubiquitin-protein ligase Mdm2 (Homo sapiens), …; SaOS-2 split-luciferase Mdm2/MdmX complementation; inhibition, % at 8 µM; 330,000 tested, 3% active; AID 485346, 2010;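 active = inhibition of at least 50% at 8 µM in the primary screen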
Beta apoptosis: inhibitors of cytokine-induced beta cell apoptosis, primary screen, luminescence; INS-1E cytokine-induced death, ATP luminescence, 48 h; percent of positive-control rescue, neutral wells zero; 300,000 tested, 0.8% active; protection from apoptosis, % (test concentration not listed);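 active = Every replicate reaches about 75%, or at least half do and their mean reaches it too, limit read from the data; inconclusive = At least half of replicates reach the limit but their mean does not; inactive = Under half of replicates reach the limit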;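 note: 0% = cytokine-treated negative control wells and 100% = positive control rescue; higher means more ATP so stronger rescue from cytokine killing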
SKKanGAS inh: S. pyogenes SKKanGAS growth inhibitors in kanamycin, primary screen, streptokinase expression inhibitor project, SKKanGAS strain, BacTiter-Glo luminescence; 6 h; inhibition, % at 7.5 µM; 300,000 tested, 1.3% active; AID 1662, 2009;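 active = mean replicate score, as percent of positive control median, at least 50; inconclusive = mean below 50 but one replicate at or above 50; inactive = mean and every replicate below 50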;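 note: strain carries kanamycin resistance gene driven by streptokinase promoter and grows in 40 µg/ml kanamycin; loss of luminescence reflects streptokinase promoter inhibition or plain growth inhibition; 0% = median of DMSO wells and 100% = positive control at its reference dose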
Calb FLC: C. albicans growth inhibition with fluconazole, primary screen, CaCi-2 strain, Alamar Blue fluorescence | AID 1979, 2009 | C. albicans CaCi-2 + fluconazole, 48 h | growth inhibition, % (no concentration beside the values) | 300,000 tested, 0.57% active;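 active = growth inhibition above about 58% in most replicates, limit read from the data, passing the limit was not always enough; inconclusive = exactly half the replicates above a set limit; inactive = most replicates below a set limit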;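 note: all wells also contain fluconazole at 8 µg/ml as a sub-toxic cotreatment; 0% = median of DMSO wells and 100% = median of geldanamycin control wells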
CSC inhib: cancer stem cell viability inhibitors, primary screen, luminescence. cancer stem cell-like cells viability. inhibition, % at 7.5 µM. 300,000 tested, 1.1% active. AID 2717, 2010; in the data active = inhibition above about 75%; inconclusive = no clear call, values can overlap the other calls; tested in HMLE shEcad cells
* hit, by the source's call; ? = inconclusive; · = not tested or not shown. Sampled rows, rich in hits. Any-hit rate of the full collection: about 5.7%.

SMILES	T cruzi inh	Mdm2-MdmX inh	Beta apoptosis	SKKanGAS inh	Calb FLC	CSC inhib
CCOC(=O)c1cnc(-n2nc(C)cc2C)nc1N1CC(C)OC(C)C1 (stereo unspecified)	-6	1	-1	26	27	-20
O=C(/C=C/c1cccc(F)c1)NC1CCN(Cc2ccccc2)CC1	55*	25	3	-1	-6	-11
C[C@@H]1COC(=O)[C@H](Cc2ccc(F)cc2)C/C=C\C[C@@H](CC(=O)NCCO)C(=O)N1	·	0	-6	·	·	0
CCN1CCCC1CNC(=O)c1ccc(Sc2ccc(F)cc2)c([N+](=O)[O-])c1 (stereo unspecified)	62*	-3	-20	3	2	79*
COc1ccccc1-c1c(C)c(C)nc(N)c1C#N	-13	21	-5	2	20	·
Nc1nc(=S)c2ncn(C3OC(CO)C(O)C3O)c2[nH]1 (stereo unspecified)	-16	·	-3	2	-3	90*
O=C1CC(c2ccc(F)cc2)CC2=C1C=Nc1ccccc1N2 (stereo unspecified)	3	32	-3	5	21	103*
COc1ccc(C2=NOC(C(=O)NCc3ccc(F)cc3)C2)cc1OC (stereo unspecified)	-24	44	21	6	7	61
OC(CN1c2ccccc2Sc2ccccc21)Cn1nnc2ccccc21 (stereo unspecified)	-1	29	5	20	18	34
O=C(NNC(=O)c1cccs1)c1ccc(Cl)nc1	-1	-2	-1	-3	-4	-18
COc1ccc(/C(C)=N/Nc2nc(C)cc(-c3ccccc3)n2)cc1	42	32	83*	-7	-17	5
O=C(Nc1ccccc1)C12CC3CC(C1)CC(n1cnc([N+](=O)[O-])n1)(C3)C2	55*	26	6	1	3	-2
CCNC(=O)NC(=O)c1csc([N+](=O)[O-])c1	59*	-2	-4	-2	-2	-10
c1ccc(-c2ccc(OCCCNC3CCCC3)cc2)cc1	60*	15	·	7	28	-21
Cc1cc(C)c(C)c(S(=O)(=O)N2CCN(c3ncnc4ccccc34)CC2)c1C	·	29	104*	·	·	34
O=C(Nc1ccc(S(=O)(=O)N2CCOCC2)cc1)c1ccc(CN2CCc3ccccc3C2)cc1	22	32	123*	10	-9	0
Cc1c(CN2CCC(n3nccc3NC(=O)C3CC3)CC2)[nH]c2ccccc12	-2	23	6	5	4	-1
O=C(CCNS(=O)(=O)c1ccccc1)OCC(=O)c1ccc[nH]1	-3	2	-2	1	·	-8
COC(=O)[C@]1(C)N[C@H](CN(C)S(=O)(=O)c2ccc(OC(F)(F)F)cc2)[C@@H]2C(=O)N(Cc3ccccc3)C(=O)[C@@H]21	·	24	·	·	·	·
S=c1[nH]nc(-c2cccs2)n1/N=C/c1cn(-c2ccccc2)nc1-c1cccs1	2	3	-4	29	5	22
COc1ccc2sc(N(CCCN(C)C)C(=O)c3ccc(S(=O)(=O)N(C)Cc4ccccc4)cc3)nc2c1	55*	34	·	0	-12	-7
Cc1ccc(CCN2CC(C(=O)NCCCN(C)Cc3ccccc3)CC2=O)cc1 (stereo unspecified)	63*	4	-9	-2	-2	-5
CCN1CCN(CC(=O)Nc2ccc(S(=O)(=O)N3C(C)CCCC3C)cc2)CC1 (stereo unspecified)	58*	-23	-1	-9	25	-2
COc1ccc(-c2ccc3c(c2)S(=O)(=O)c2cccc(C(=O)NCc4cc(C)oc4C(F)(F)F)c2C3=O)cc1OC	·	36	20	·	·	3
Cn1cc(S(=O)(=O)N2CCOCC2)cc1C(=O)NCc1ccccc1Cl	-4	-25	-4	1	-5	·
SMILES	T cruzi inh	Mdm2-MdmX inh	Beta apoptosis	SKKanGAS inh	Calb FLC	CSC inhib
O=C(Nc1nc2ccccc2n1Cc1ccccc1)c1ccco1	21	49	14	55*	·	21
CCN(CC)P(=O)(c1ccccc1)c1c(C)nc2ccccn12 (stereo unspecified)	-8	-11	-6	0	-2	-22
COc1ccc(CC(=O)Nc2cccc3c2CCCC3)cc1	-5	14	-1	-10	-4	-6
Cc1ccc(-c2nnc(SCC(=O)Nc3sc(C)c(C)c3C#N)n2C)cc1	-2	49	2	4	4	18
Cc1[nH]nc2c1C(c1ccco1)C(C#N)=C(N)O2 (stereo unspecified)	-18	-2	-2	1	9	-11
CCOc1ccc(C2C(C(=O)OC)=CN(C(C)c3ccccc3)C=C2C(=O)OC)cc1 (stereo unspecified)	15	9	12	5	-13	7
C/C(=N\NC(=S)NCc1ccccc1)c1cccc(Br)c1	-23	-31	1	56*	4	7
CCc1noc(C)c1C(=O)N(C)CC(=O)Nc1cccc(OC)c1	·	17	0	·	·	2
COc1ccc2sc(-c3ccc(S(C)(=O)=O)cc3)c(C#CCO)c2c1	·	11	4	·	·	43
CCOC(=O)c1cnc(-n2nc(C)cc2C)nc1NC(C)c1ccccc1 (stereo unspecified)	60*	23	88*	107*	-10	·
CCCn1c(SC(C)C(=O)NCC2CCCO2)nc2sc3c(c2c1=O)CCC3 (stereo unspecified)	42	10	3	8	13	-16
COc1ccc(-c2csc(NC(C)c3nc4cc(Cl)c(N5CCCCC5)cc4n3CCOCCO)n2)cc1 (stereo unspecified)	20	31	-2	32	-7	-3
S=C(c1cn(CCOc2cccc3ccccc23)c2ccccc12)N1CCCC1	40	-2	105*	20	-3	4
C/C(=N/NC(=O)CNC(=O)C1COc2ccccc2O1)c1ccc([N+](=O)[O-])cc1 (stereo unspecified)	21	14	-2	8	33	·
C(=N\Nc1nc2ccccc2s1)/c1cccs1	3	-165	-4	-12	-18	9
Cc1ccc(SCC(=O)NCCC2=CCCCC2)cc1	31	-12	3	9	23	5
CC(=O)c1cc(C(=O)N2CCc3c([nH]c4ccccc34)C2C2CCCCC2)[nH]n1 (stereo unspecified)	-5	47	5	8	91*	-5
CCOc1ccc(CNCCN2CCCC2)cc1	22	29	-2	4	-32	-2
CN1CCC(OC(=O)c2ccccc2)CC1	60*	-1	-2	-5	-6	16
Cc1ccc(NC(=O)NNC(=O)c2cc3ccccc3cc2O)c(C)c1	-8	42	2	5	82*	-1
COc1cccc(NC(=O)CN2C(=O)COc3ccc(S(=O)(=O)N4CCCCCC4)cc32)c1	9	29	-4	0	-21	-10

From PubChem BioAssay
